According to ChEMBL document CHEMBL1155882, “Selective nucleoside triphosphate diphosphohydrolase-2 (NTPDase2) inhibitors: nucleotide mimetics derived from uridine-5'-carboxamide” (J Med Chem, 2008):

Tests used:
[1] = target: T1, Ectonucleoside triphosphate diphosphohydrolase 3 (Homo sapiens) (UniProt O75355); test: Inhibition of human NTPDase 3 expressed in COS7 cells at 1mM; type: cell-based; details: COS-7
T1 sequence (whole entry): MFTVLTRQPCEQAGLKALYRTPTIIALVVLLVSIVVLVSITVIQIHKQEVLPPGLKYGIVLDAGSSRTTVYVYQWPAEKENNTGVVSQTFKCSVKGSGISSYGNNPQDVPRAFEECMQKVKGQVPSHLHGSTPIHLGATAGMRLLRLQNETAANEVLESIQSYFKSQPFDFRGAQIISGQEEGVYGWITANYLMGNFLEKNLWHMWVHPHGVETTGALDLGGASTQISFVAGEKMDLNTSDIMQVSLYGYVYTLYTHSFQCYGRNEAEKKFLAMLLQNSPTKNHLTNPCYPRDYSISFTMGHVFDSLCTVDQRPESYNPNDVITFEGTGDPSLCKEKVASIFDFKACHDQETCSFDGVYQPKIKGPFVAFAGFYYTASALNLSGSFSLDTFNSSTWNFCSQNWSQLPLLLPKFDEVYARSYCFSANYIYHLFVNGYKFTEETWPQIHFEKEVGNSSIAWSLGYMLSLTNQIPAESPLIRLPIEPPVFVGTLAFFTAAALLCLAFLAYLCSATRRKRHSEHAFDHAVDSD
In short: (§1)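 NTPDase2 membranes come from stably transfected HEK 293 cells; NTPDase3 and NTPDase8 are transiently expressed in COS-7 cells as crude protein extracts. Buffer is 140 mM NaCl, 5 mM KCl, 1 mM MgCl2, 2 mM CaCl2, 10 mM HEPES pH 7.4, with 400 μM ATP, 37 °C, 10 min, stopped at 99 °C. Products are read by capillary electrophoresis (UV 210 nm, UMP internal standard).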

P2Y purinoceptor 2 [2] = target: T2, P2Y purinoceptor 2 (Homo sapiens, UniProt P41231); test: Antagonist activity at human P2Y2 receptor expressed in human 1321N1 cells assessed as inhibition of UTP-induced intracellular calcium mobilization at 100 uM by FLUOstar plate reader; type: functional, cell-based
In short: (§2)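 Human 1321N1 astrocytoma cells express human P2Y2 or P2Y4, or rat P2Y6. Cells are loaded with Fura-2 AM and preincubated with compound at 100 μM. Inhibition of agonist-induced intracellular calcium release is read as Fura-2 fluorescence. The agonist is UTP for P2Y2 and P2Y4, and UDP for P2Y6.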

[3] = Stability in simulated artificial gastric juice after 24 hrs by LC-MS analysis; type: physicochemical; details: simulated gi fluid
P2Y purinoceptor 4 [4] = target: T3, P2Y purinoceptor 4 (Homo sapiens, UniProt P51582); test: Antagonist activity at human P2Y4 receptor expressed in human 1321N1 cells assessed as inhibition of UTP-induced intracellular calcium mobilization at 100 uM by FLUOstar plate reader; type: functional, cell-based; in short: as §2
[5] = target: P2Y purinoceptor 6 (Rattus norvegicus) (UniProt Q63371); test: Antagonist activity at rat P2Y6 receptor expressed in human 1321N1 cells assessed as inhibition of UDP-induced intracellular calcium mobilization at 100 uM by NOVOstar plate reader; type: functional, cell-based; in short: as §2
[6] = Chemical stability in 0.001 N aqueous sodium hydroxide at pH 11 by LC-MS analysis; type: physicochemical; details: buffer
In short: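 Compound from a 2 mM aqueous stock (20 mM NH4OAc) is diluted 10 μL into 990 μL of 0.001 N NaOH (pH 11). It is incubated 2 or 24 h at 37 °C and analysed by C18 LC–ESI-MS, with detection limit about 0.1 μg/mL.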

[7] = target: P2Y purinoceptor 6 (Rattus norvegicus) (UniProt Q63371); test: Antagonist activity at rat P2Y6 receptor expressed in human 1321N1 cells assessed as inhibition of UDP-induced receptor activation at 100 uM relative to UDP; type: functional, cell-based; parameters: scale not given: the % may be the effect or the level left; in short: as §2
P2Y purinoceptor 2 [8] = target: T2, P2Y purinoceptor 2; test: Antagonist activity at human P2Y2 receptor expressed in human 1321N1 cells assessed as inhibition of UTP and ATP-induced receptor activation at 100 uM relative to UTP; type: functional, cell-based; parameters: scale not given: the % may be the effect or the level left; in short: as §2
[9] = Metabolic stability in rat liver microsomes after 24 hrs by LC-MS analysis; type: ADME, Microsome; details: read-out: Stability
[10] = target: T4, Ectonucleoside triphosphate diphosphohydrolase 8 (Homo sapiens) (UniProt Q5MY95); test: Inhibition of human NTPDase 8 expressed in COS7 cells at 1mM; type: cell-based; details: COS-7
T4 sequence (whole entry): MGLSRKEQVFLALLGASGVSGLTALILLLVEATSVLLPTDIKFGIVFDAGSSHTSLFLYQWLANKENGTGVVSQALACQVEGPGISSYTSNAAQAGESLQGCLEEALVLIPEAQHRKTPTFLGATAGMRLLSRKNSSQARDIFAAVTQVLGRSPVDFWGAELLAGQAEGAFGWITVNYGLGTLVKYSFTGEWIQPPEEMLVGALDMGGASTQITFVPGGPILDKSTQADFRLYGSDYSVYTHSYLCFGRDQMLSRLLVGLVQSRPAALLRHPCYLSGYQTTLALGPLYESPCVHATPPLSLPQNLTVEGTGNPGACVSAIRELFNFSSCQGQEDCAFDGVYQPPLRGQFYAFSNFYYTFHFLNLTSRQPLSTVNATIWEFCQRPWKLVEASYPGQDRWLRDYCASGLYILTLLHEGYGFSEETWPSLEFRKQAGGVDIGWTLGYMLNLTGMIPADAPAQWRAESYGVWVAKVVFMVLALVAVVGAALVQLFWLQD
In short: (§3)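 Transiently transfected COS-7 cell protein extract expressing human enzyme. 1 mM test compound with 400 μM ATP in HEPES 10 mM pH 7.4 buffer (NaCl, KCl, 1 mM MgCl2, 2 mM CaCl2), 37 °C for 10 min. Stopped at 99 °C for 5 min. Products measured by capillary electrophoresis, UV 210 nm, with UMP internal standard. Triplicates in two experiments; empty-pcDNA3 membrane control.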

P2Y purinoceptor 4 [11] = target: T3, P2Y purinoceptor 4; test: Antagonist activity at human P2Y4 receptor expressed in human 1321N1 cells assessed as inhibition of UTP-induced receptor activation at 100 uM relative to UTP; type: functional, cell-based; parameters: scale not given: the % may be the effect or the level left; in short: as §2
[12] = target: T5, Ectonucleoside triphosphate diphosphohydrolase 1 (Homo sapiens) (UniProt P49961); test: Inhibition of human NTPDase 1 expressed in COS7 cells at 1mM; type: cell-based; details: COS-7; in short: as §3
T5 sequence (whole entry): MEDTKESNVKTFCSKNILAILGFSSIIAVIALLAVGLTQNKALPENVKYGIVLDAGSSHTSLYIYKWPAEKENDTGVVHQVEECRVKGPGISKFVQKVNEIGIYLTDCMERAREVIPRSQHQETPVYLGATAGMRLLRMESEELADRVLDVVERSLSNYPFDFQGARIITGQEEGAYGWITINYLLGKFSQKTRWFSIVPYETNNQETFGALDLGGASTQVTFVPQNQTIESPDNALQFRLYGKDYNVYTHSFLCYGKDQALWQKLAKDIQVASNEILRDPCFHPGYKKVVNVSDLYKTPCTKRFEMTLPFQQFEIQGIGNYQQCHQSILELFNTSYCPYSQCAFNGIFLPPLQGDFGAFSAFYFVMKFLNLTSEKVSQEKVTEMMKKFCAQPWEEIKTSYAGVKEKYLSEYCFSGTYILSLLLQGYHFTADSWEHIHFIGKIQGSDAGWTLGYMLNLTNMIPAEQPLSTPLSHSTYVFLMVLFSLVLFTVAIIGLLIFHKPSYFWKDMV

[13] = target: T6, Ectonucleoside triphosphate diphosphohydrolase 2 (Homo sapiens) (UniProt Q9Y5L3); test: Inhibition of human NTPDase 2 expressed in HEK293 cells at 1mM; type: cell-based
T6 sequence (whole entry): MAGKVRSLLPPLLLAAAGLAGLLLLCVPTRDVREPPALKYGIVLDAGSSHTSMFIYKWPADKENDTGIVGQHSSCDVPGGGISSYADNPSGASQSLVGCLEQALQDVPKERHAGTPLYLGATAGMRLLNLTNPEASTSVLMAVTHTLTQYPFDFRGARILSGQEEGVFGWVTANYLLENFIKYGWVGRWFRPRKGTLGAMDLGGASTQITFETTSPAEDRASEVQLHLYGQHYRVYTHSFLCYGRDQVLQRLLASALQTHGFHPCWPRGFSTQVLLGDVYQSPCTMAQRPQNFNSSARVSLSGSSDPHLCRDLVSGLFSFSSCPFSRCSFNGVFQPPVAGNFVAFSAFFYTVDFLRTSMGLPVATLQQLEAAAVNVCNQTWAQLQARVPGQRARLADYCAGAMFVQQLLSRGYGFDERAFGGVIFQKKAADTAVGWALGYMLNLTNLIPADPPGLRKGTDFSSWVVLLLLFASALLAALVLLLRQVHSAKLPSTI
In short: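 Membranes from HEK 293 cells stably expressing human NTPDase2 (geneticin selection), prepared by differential and sucrose-gradient centrifugation. 1 mM test compound with 400 μM ATP in 10 mM HEPES pH 7.4 saline (1 mM MgCl2, 2 mM CaCl2), 37 °C for 10 min. Heat-stopped at 99 °C. Nucleotides separated by capillary electrophoresis, UV 210 nm, UMP internal standard. Triplicates, two experiments.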

[14] = target: T7, Ectonucleoside triphosphate diphosphohydrolase 8 (Homo sapiens, UniProt Q5MY95); test: Inhibition of human NTPDase 8 expressed in COS7 cells; type: cell-based, COS-7; in short: as §1
T7 sequence (Q5MY95 whole entry): T4 sequence (whole entry)

[15] = Inhibition of rat NTPDase 3
[16] = target: T8, Ectonucleoside triphosphate diphosphohydrolase 2 (Homo sapiens, UniProt Q9Y5L3); test: Inhibition of human NTPDase 2 expressed in HEK293 cells assessed as residual activity by capillary electrophoresis; type: cell-based; in short: as §1
T8 sequence (Q9Y5L3 whole entry): T6 sequence (whole entry)

T3 sequence (P51582 whole entry): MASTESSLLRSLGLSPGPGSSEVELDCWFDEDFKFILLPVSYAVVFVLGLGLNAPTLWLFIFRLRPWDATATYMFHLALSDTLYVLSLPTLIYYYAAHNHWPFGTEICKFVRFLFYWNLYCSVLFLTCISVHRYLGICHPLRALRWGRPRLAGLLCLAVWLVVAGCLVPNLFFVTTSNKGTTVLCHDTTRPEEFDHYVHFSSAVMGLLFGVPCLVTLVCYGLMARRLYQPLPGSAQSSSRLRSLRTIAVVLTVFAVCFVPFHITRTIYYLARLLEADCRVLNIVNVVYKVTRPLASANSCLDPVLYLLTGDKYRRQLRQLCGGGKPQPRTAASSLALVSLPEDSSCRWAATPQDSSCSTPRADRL
T2 sequence (P41231 whole entry): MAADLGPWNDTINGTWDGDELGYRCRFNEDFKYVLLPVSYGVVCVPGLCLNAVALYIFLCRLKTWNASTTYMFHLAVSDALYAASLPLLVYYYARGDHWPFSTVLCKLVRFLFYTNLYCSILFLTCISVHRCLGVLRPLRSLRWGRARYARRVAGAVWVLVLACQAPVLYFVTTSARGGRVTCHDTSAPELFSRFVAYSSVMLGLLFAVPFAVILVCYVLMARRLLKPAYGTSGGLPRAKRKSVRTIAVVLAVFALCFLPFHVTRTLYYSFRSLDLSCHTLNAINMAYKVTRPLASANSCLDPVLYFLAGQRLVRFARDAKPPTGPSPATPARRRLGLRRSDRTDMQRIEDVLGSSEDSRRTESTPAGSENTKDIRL
P2Y purinoceptor 6 (Rattus norvegicus), sequence (Q63371 whole entry): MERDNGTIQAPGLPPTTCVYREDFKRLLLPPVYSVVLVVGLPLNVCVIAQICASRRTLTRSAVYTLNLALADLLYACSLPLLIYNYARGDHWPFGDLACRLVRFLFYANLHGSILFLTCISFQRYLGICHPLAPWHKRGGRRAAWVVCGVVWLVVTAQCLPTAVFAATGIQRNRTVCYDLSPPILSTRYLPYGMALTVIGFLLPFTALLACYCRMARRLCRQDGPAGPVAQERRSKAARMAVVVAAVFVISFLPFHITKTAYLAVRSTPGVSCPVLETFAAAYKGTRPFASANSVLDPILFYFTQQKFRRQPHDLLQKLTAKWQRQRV

inhibition [12]	inhibition [13]	SMILES	inhibition [1]	inhibition (P2Y purinoceptor 2 [2])	Stability [3]	inhibition (P2Y purinoceptor 4 [4])	inhibition [5]	Stability [6]	Activity [7]	Activity [3]	Activity (P2Y purinoceptor 2 [8])	remaining at 24 h [9]	inhibition [10]	Activity (P2Y purinoceptor 4 [11])	Activity [6]	Ki [14]	Ki [15]	IC50 [16]
		CCOP(=O)(Cc1ccc(NC(=O)CCCNC(=O)[C@H]2O[C@@H](n3ccc(=O)[nH]c3=O)[C@H](O)[C@@H]2O)cc1)OCC	48%	6%	Stable	7%	-8%	Stable										
		CCOP(=O)(Cc1ccc(NC(=O)CCNC(=O)[C@H]2O[C@@H](n3ccc(=O)[nH]c3=O)[C@H](O)[C@@H]2O)cc1)OCC	40%	10%		14%	7%		-5%	Active	14%	> 95%	0%	-6%	Active			
0%	0%	CCOP(=O)(Cc1ccc(NC(=O)CNC(=O)[C@H]2O[C@@H](n3cnc4c(N)ncnc43)[C@H](O)[C@@H]2O)cc1)OCC	0%			7%	6%						0%					
		CCOP(=O)(Cc1ccc(NC(=O)CCNC(=O)[C@H]2O[C@@H](n3cnc4c(N)ncnc43)[C@H](O)[C@@H]2O)cc1)OCC	0%	46%			15%		-7%		16%		0%	11%				
		CCN(CC)c1ncnc2c1ncn2[C@@H]1O[C@H](COP(=O)(O)OP(=O)(O)C(Br)(Br)P(=O)(O)O)[C@@H](O)[C@H]1O														> 100 µM	112 µM	
0%	0%	CCOP(=O)(CNC(=O)CNC(=O)[C@H]1O[C@@H](n2cnc3c(N)ncnc32)[C@H](O)[C@@H]1O)OCC	25%	61%					6%		33%		0%	-2%				

SMILES	inhibition [12]	inhibition [13]	inhibition [1]	inhibition (P2Y purinoceptor 2 [2])	Stability [3]	inhibition (P2Y purinoceptor 4 [4])	inhibition [5]	Stability [6]	Activity [7]	Activity [3]	Activity (P2Y purinoceptor 2 [8])	remaining at 24 h [9]	inhibition [10]	Activity (P2Y purinoceptor 4 [11])	Activity [6]	Ki [14]	Ki [15]	IC50 [16]
CCOP(=O)(CNC(=O)CCCNC(=O)[C@H]1O[C@@H](n2ccc(=O)[nH]c2=O)[C@H](O)[C@@H]1O)OCC	45%		0%			21%	-3%						0%					101 µM
